Screening data as filed in PubChem.
MrgX1 antag – antagonists of human MrgX1 receptor | B-score at 10 µM | MRGX1-HEK293 calcium flux, Fluo-4, BAM8-22 antagonism; stronger effect = lower value | Q96LB2 | 1.3% of 310,000 active;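 active = calcium-response B-score plate-corrected more than 3 library SD below zero, starting fluorescence within 5 deviations, no agonist response on first addition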;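 note: peak minus trough fluorescence over baseline after final BAM8-22 challenge near maximal dose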
Target sequence (Q96LB2 whole entry, looked up): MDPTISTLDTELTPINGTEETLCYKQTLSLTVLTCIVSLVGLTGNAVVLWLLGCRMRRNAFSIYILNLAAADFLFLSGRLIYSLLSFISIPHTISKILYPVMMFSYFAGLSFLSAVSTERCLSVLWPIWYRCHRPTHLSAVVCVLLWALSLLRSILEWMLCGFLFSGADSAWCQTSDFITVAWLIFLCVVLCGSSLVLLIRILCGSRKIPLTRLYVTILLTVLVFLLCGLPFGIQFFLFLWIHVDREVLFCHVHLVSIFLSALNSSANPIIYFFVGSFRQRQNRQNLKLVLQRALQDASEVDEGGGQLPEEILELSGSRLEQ
RGS4 block – inhibitors of human RGS4. HEK293 M3R/RGS4 inducible, Fluo-4 calcium flux; stronger effect = higher value; triggered by carbachol at its EC20. B-score at 10 µM. 0.45% of 310,000 active;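 active = B-score, a plate-corrected calcium signal, over three deviations above library mean, with baseline fluorescence within five deviations of library mean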;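 note: RGS4 expression induced by doxycycline in cells with stable M3 receptor; B-score is computed from the integrated fluorescence ratio over baseline after carbachol; higher B-score means a larger calcium signal and so more RGS4 inhibition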
RGS4 act – RGS4 potentiation or activation | HEK293 M3R/inducible RGS4, carbachol calcium flux Fluo4; stronger effect = lower value | B-score at 10 µM | 0.92% of 310,000 active | AID 463111;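 active = B-score of the integrated calcium signal more than 4 SD below the library mean, with starting fluorescence not abnormally high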;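 note: negative B-score means reduced calcium response which marks RGS4 activation or potentiation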
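Detection: kinetic calcium fluorescence imaging with Fluo4-AM dye, 2 µM / Material: HEK293 cells with stable M3R and inducible RGS4 / Schedule: recording 10 s baseline at 1 Hz, 100 s post-agonist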
PHOSPHO1 inh – PHOSPHO1 (human) inhibition; Q8TCT1; recombinant PHOSPHO1, absorbance phosphatase assay; inhibition, % at 13.3 µM; 1.1% of 290,000 active; AID 1565; in the data active = inhibition above about 60%
Target sequence (Q8TCT1 whole entry, looked up): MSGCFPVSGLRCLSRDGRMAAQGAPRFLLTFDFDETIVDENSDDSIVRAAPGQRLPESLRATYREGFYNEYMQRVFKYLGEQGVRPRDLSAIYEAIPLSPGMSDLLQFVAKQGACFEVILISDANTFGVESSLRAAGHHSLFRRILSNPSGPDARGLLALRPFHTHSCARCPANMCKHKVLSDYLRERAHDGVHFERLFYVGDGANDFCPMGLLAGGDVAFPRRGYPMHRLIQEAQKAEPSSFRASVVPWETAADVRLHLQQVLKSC
MrgX1 allo act – allosterically activates human MrgX1 receptor signaling; Q96LB2; MrgX1-HEK293, Fluo-4 calcium flux, FDSS; stronger effect = higher value; B-score at 10 µM; 0.63% of 310,000 active;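 active = plate-corrected calcium response at least 3 library SD above typical, normal starting fluorescence, not activating the receptor alone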;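 note: compound read alongside a low EC10 to EC30 dose of BAM8-22 agonist; peak minus trough fluorescence over baseline measured at the second addition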
MrgX1 agonist – agonists of human MrgX1 receptor. 0.44% of 310,000 active. MrgX1-HEK293 cells, Fluo-4 calcium fluorescence, agonist mode; stronger effect = higher value. B-score at 10 µM. Q96LB2;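 active = calcium response B-score plate-corrected fluorescence ratio at least 3 library SD, with starting fluorescence B-score inside 5 SD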
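Assay system: MrgX1-expressing HEK293 cells / Amount: fifteen thousand cells per well / Doses: test compound in the initial addition of three / Timing: cells plated overnight, dye loaded 0.5 h 37 °C, 0.5 h room temperature / Technique: kinetic calcium dye fluorescence, Fluo-4 NW / Control set: positive and negative controls per plate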
Hits are given with their value; . = inactive; / = not tested or not shown. Sampled rows, rich in hits. Any-hit rate of the full collection: about 4.5%.

SMILES | MrgX1 antag | RGS4 block | RGS4 act | PHOSPHO1 inh | MrgX1 allo act | MrgX1 agonist
CCc1ccc(OCc2ccc(C(=O)O)o2)cc1 | . | . | . | . | . | .
Cc1cccc(N2C(=O)c3ccc(C(=O)Nc4ccccn4)cc3C2=O)c1 | . | . | . | . | . | .
Cc1ccc(NS(=O)(=O)c2cc(Br)cnc2N)c(Cl)c1 | . | . | -6.95 | . | . | .
Cc1ccc(N(C(=O)C(F)(F)F)C(C(=O)NC2CCCCC2)c2cccs2)cc1C (stereo not drawn) | . | . | . | 60.5 | . | .
CCN(CC)CC#CCC(OC)(c1ccccc1)c1ccccc1 | . | . | . | . | . | .
COc1ccc(S(=O)NC2CCCCC2)c(OC)c1C (stereo not drawn) | . | . | . | 86.6 | . | .
CCC(=O)OCCNc1cc(Sc2nc3ccccc3s2)c2nonc2c1[N+](=O)[O-] | . | . | . | 88 | . | .
Cn1c(CO)cnc1SCc1ccc(F)cc1 | . | . | . | . | . | .
CC(C)CCNC(=O)c1ccc(Cl)c(NC(=O)c2ccccc2F)c1 | . | . | . | . | . | .
CC(C)CN(C(=O)COC(=O)/C=C/c1cccs1)c1c(N)n(Cc2ccccc2)c(=O)[nH]c1=O | . | . | . | / | . | .
Cn1c(CO)cnc1SCc1c(Cl)cccc1Cl | . | . | . | 74 | . | .
CCn1c(SCC(=O)N2CCN(c3ccc(F)cc3)CC2)nc2ccccc2c1=O | . | . | . | . | . | .
COc1ccc(S(=O)(=O)N2CCC(O)(c3ccc(Cl)cc3)CC2)cc1OC | . | . | . | 64 | . | .
COc1ccc(Cc2nc3ccc(C(=O)N4C[C@@H](C)O[C@@H](C)C4)cc3o2)cc1OC | . | . | . | 64 | . | .
N=C1/C(=C\c2ccc(SCc3ccccc3)o2)C(=O)N=C2SC(CC(=O)N3CCOCC3)=NN12 | . | . | . | . | . | .
O=C(NCCOc1ccccc1)C1CCC(=O)N(CCCN2CCOCC2)C1 (stereo not drawn) | . | . | . | . | . | .
O=C(NC(=S)NCC1CCCO1)c1ccc(Cl)cc1Cl (stereo not drawn) | . | . | . | . | . | .
Cn1ncc(Cl)c1C(=O)N1CCN(c2ncccn2)CC1 | . | . | . | 63 | . | .
COc1ccc2nc(C)cc(N/N=C/c3cccc(OC)c3O)c2c1 | . | . | -11 | . | . | .
O=C(Cn1c(SCc2ccccc2)nc2ccccc21)N1CCOCC1 | . | . | . | 62.3 | . | .
CC(C)(C)NC(=O)CSc1nc2ccccc2n1-c1ccccc1 | . | . | . | 62 | . | .
CCOc1cc(/C=C2\SC(=S)N(NS(=O)(=O)c3ccc(C)cc3)C2=O)ccc1O | . | . | . | / | . | 52
O=C(/C=C/c1ccc(N2CCC(c3ccccc3)=N2)cc1)c1ccccc1 | . | . | -7.9 | . | . | .
Cc1occc1C(=O)NN1C(=O)C2C3CCC(O3)C2C1=O (stereo not drawn) | . | . | . | . | . | .
COC(=O)c1ccc(NC(=O)Cn2nc(C(=O)Nc3ccc(C)cc3)ccc2=O)cc1 | . | . | . | . | . | .
SMILES | MrgX1 antag | RGS4 block | RGS4 act | PHOSPHO1 inh | MrgX1 allo act | MrgX1 agonist
CCOC(=O)C1=C(C)N=c2s/c(=C/c3ccc(OCC(=O)O)cc3)c(=O)n2C1c1ccc(F)cc1 (stereo not drawn) | . | . | -8.32 | . | . | .
O=C(NC(=S)NCCC1=CCCCC1)c1ccccc1Br | . | . | -7.29 | . | . | .
Cc1cc2oc(=O)cc(CN3CCc4ccccc43)c2cc1Cl | . | . | . | . | . | 54
Cc1c(NC(=O)C2(c3ccccc3)CCOCC2)c(=O)n(-c2ccccc2)n1C | . | . | . | . | 6.7 | .
CCOC(=O)c1cc2c(ccn2C)n1Cc1ccccc1Cl | . | . | -7.3 | . | . | .
COc1ccc(-c2cc(-c3ccccc3)nc(Cl)n2)cc1OC | . | . | -7.01 | . | . | .
CCOC(=O)N1CCN(C(=O)c2ccc(SC)cc2OC)CC1 | . | . | . | . | . | .
Cc1ccc(NC(=O)CSc2ncc3ccccn23)cc1C | . | . | -7.54 | . | . | .
c1ccc(CN2CCN(c3ncccn3)CC2)cc1 | . | . | . | / | . | .
COc1ccccc1Nc1nc(-c2sc(NC(=O)C(C)(C)C)nc2C)cs1 | . | . | . | 67 | . | .
COc1ccccc1NC(=O)CNc1ccc(F)c(Cl)c1 | . | . | . | . | . | .
Cc1ccc(C)c(Cn2c(C)nc3c(sc(=S)n3-c3ccccc3)c2=O)c1 | . | . | . | . | . | .
COc1ccccc1-c1coc2cc(O)cc(O)c2c1=O | . | . | . | . | . | 34
N=C1/C(=C\c2ccc(OC(=O)c3ccccc3)cc2)C(=O)N=C2SC(N3CCOCC3)=NN12 | -7.9 | . | . | . | . | .
CCCCn1c(N)c(N(CC(C)C)C(=O)C2CCCO2)c(=O)[nH]c1=O (stereo not drawn) | . | . | . | / | . | .
COc1cc(CNC(=O)c2ccc3oc(C(C)C)nc3c2)cc(OC)c1 | . | . | . | . | . | .
N#CCSc1n[nH]c2nc3c(c(=O)n12)C1(CCCCC1)Cc1ccccc1-3 | . | . | . | . | . | .
CCN(CC)CCNC(=O)c1ccc(NC(=O)/C=C/c2ccc3ccccc3n2)cc1 | -8.54 | . | . | . | . | .
Cc1ccc(-n2c(CCc3nc4ccccc4[nH]3)n[nH]c2=S)cc1 | . | . | . | 81 | . | .
CCOc1cc(/C=N/NC(=O)c2ccc(CN3CCOCC3)cc2)ccc1OCc1ccccc1 | . | . | -7.33 | . | . | .
CCOc1ccc(N(CC(=O)Nc2ccccc2)S(C)(=O)=O)cc1 | . | . | . | 79.6 | . | .
O=S(=O)(c1ccccc1)c1nc(-c2ccco2)oc1NCc1cccnc1 | . | . | . | 68 | . | .
Cc1cc(C(=O)CSc2nnc(-c3ccccc3F)o2)c(C)n1Cc1cccs1 | -6.04 | . | . | 89.7 | . | .
O=C(CO/N=C1\CCCc2nonc21)Nc1ccccc1Cl | . | . | . | . | 14 | .
COc1cc(/C=C2\C(=N)N3N=C(S(C)(=O)=O)SC3=NC2=O)ccc1OC(=O)c1cccs1 | . | . | . | . | 8.2 | .
SMILES | MrgX1 antag | RGS4 block | RGS4 act | PHOSPHO1 inh | MrgX1 allo act | MrgX1 agonist
COc1ccc(CCN(C)C(=O)c2cc(S(=O)(=O)N3CCCCC3)ccc2Cl)cc1OC | . | . | . | / | . | .
O=S1(=O)N=C(SCCO)c2ccccc21 | . | . | . | 92 | . | .
C=CCCC(=O)Nc1nc(C)c(-c2csc(Nc3cc(OC)ccc3OC)n2)s1 | . | . | . | 72 | . | .
CCOC(=O)C1=C(C)N=c2s/c(=C\c3ccc(OCC(=O)O)cc3)c(=O)n2C1c1ccccc1OC (stereo not drawn) | . | . | . | . | . | .
N#C/C(=C\c1ccc(C#N)cc1)C(=O)N1CCCC1 | . | 5.1 | . | . | . | .
c1ccc(-c2nc3ccccn3c2NCc2ccc3c(c2)OCO3)cc1 | . | . | . | . | . | .
